ChEMBL document CHEMBL5154824, “Design and synthesis of multifunctional microtubule targeting agents endowed with dual pro-apoptotic and anti-autophagic efficacy” (Eur J Med Chem, 2022)
Converted amounts (≈) assume the structure as drawn. The source made the active and inactive calls. The calls are words filed in the database; no cut-off is given here.

How the values were obtained:
[1] = system: SCC-4; assay: Induction of autophagy in human SCC-4 cells assessed as increase in LC3-II to LC3-I ratio at 10 uM incubated for 30 mins in presence of EBSS followed by compound addition and measured after 3 hrs by Western blot analysis; format: functional, cell-based
In short: (§1)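 SCC4 cells were pre-incubated with or without EBSS for 30 min, then given 10 μM compound, with 10 μM chloroquine as reference, for 3 h. LC3-I/II was assessed by Western blot with GAPDH loading control. The LC3-II/LC3-I ratio came from densitometry, as mean ± SEM of four experiments, with an unpaired one-tailed t-test.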

[2] = Metabolic stability in human liver microsomes assessed as apparent decay constant by HPLC analysis; format: ADME, Microsome
In short: (§2)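 Compound incubated with human liver microsomes plus an NADPH-generating system. Log % of compound recovered (100% at 0 min) was plotted against incubation time and fitted to a monoexponential decay. Controls were boiled microsomes, or microsomes without NADPH-GS, at 37 °C for 60 min.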

[3] = system: HeLa; assay: Induction of autophagy in human HeLa cells assessed as increase in number of autophagosomes formation at 1 uM measured after 3 hrs by immunofluorescence based laser scanning confocal microscopic analysis; format: functional, cell-based
In short: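 HeLa cells in growth medium were treated at 1 or 10 μM, with BafA1 300 nM as reference, for 3 h. Cells were fixed in ice-cold methanol, immunostained for LC3 (autophagosomes) and LAMP1, and imaged by laser scanning confocal microscopy.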

[4] = system: SCC-4; assay: Induction of autophagy in human SCC-4 cells assessed as increase in LC3-II to LC3-I ratio at 10 uM in absence of EBSS measured after 3 hrs by Western blot analysis; format: functional, cell-based; in short: as §1
[5] = Cytotoxicity against human Primary oral epithelial cells assessed as inhibition of cell growth measured after 24 hrs by neutral red uptake assay; format: toxicity, cell-based
In short: (§3)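 Neutral red uptake viability test. NIH3T3 fibroblasts or primary human oral epithelial cells were exposed to compound at 0.1 to 120 μM. EC50 was derived, with SD below 5%.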

[6] = Metabolic stability in human liver microsomes assessed as half life by HPLC analysis; format: ADME, Microsome; in short: as §2
[7] = Mutagenicity in Salmonella typhimurium TA98 in absence of rat liver S9 fraction at 0.3 to 60 uM by AMES test; format: toxicity; conditions: salmonella enterica subsp. enterica serovar typhimurium, s9, 60 µM; dose 0.3-60 µM
[8] = system: HeLa; assay: Inhibition of autophagosome degradationin human HeLa cells at 1 uM incubated for 3 hrs with HBSS medium by immunofluorescence based laser scanning confocal microscopic analysis; format: functional, cell-based
In short: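 HeLa cells were treated in HBSS at 1 or 10 μM, with BafA1 300 nM as reference, for 3 h. After fixation in ice-cold methanol, LC3 and LAMP1 were immunostained. Laser scanning confocal microscopy assessed autophagosome number and LC3/LAMP1 colocalisation.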

[9] = Mutagenicity in Salmonella typhimurium TA100 in presence of rat liver S9 fraction at 0.3 to 60 uM by AMES test; format: toxicity, subcellular; conditions: salmonella enterica subsp. enterica serovar typhimurium, s9, 60 µM; dose 0.3-60 µM
[10] = system: NIH3T3; assay: Cytotoxicity against mouse NIH3T3 cells assessed as inhibition of cell growth measured after 24 hrs by neutral red uptake assay; format: functional, cell-based; conditions: NIH3T3, 24 h; in short: as §3
[11] = system: KYSE-520 cell line; assay: Cytotoxicity against human KYSE520 cells assessed as inhibition of cell growth measured after 72 hrs by alamar blue viability assay; format: functional, cell-based; conditions: KYSE-520, 72 h
In short: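 KYSE-520 oesophageal cells were exposed to at least 8 increasing concentrations for 48 h or 72 h. Viability was read out to give IC50, as the mean ± SD of at least three independent experiments.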

[12] = Aqueous solubility of the compound in pH 3 measured after 24 hrs by HPLC/DAD/UV analysis; format: physicochemical; conditions: aqueous solution at pH 3, pH 3
In short: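 Solubility in aqueous buffer at pH 3, measured by HPLC after 24 h.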

[13] = system: SCC-4; assay: Cytotoxicity against human SCC-4 cells assessed as reduction in cell viability measured after 48 hrs by alamar blue viability assay; format: functional, cell-based; conditions: SCC-4, 48 h
In short: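 Oral squamous carcinoma cells were exposed for 48 h to at least 8 increasing concentrations. Viability was read by AlamarBlue. IC50 is the concentration that halves viability, taken as the mean ± SD of at least three independent experiments.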

[14] = system: HeLa; assay: Cytotoxicity against human HeLa cells overexpressing tubulin beta3 assessed as inhibition of cell growth measured after 48 hrs by MTT assay; format: functional, cell-based
In short: (§4)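 MTT assay. Cells were exposed for 48 h to increasing concentrations of compound. Ovarian A2780 was paired with its P-gp-overexpressing A2780AD counterpart, and HeLa with HeLa β3, which overexpresses the tubulin β3 isotype. IC50 is the mean ± SD of three independent experiments.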

[15] = system: TR146; assay: Induction of apoptosis in human TR146 cells assessed as increase in apoptotic cells at 0.5 uM after 48 hrs by Annexin V-FITC/PI staining based flow cytometry method; format: functional, cell-based
In short: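 Ca9.22 or TR146 cells were seeded at 30×10^4 cells/mL and treated with 500 nM compound or 1% EtOH (v/v) vehicle for 48 h. Annexin V/PI staining was read by flow cytometry, gating 10,000 cells on vehicle-treated cells. Data are mean ± SEM (n = 3).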

[16] = Ratio of IC50 for cytotoxicity against human HeLa cells overexpressing tubulin beta3 assessed as inhibition of cell growth measured after 48 hrs to IC50 for cytotoxicity against human HeLa cells assessed as inhibition of cell growth measured after 48 hrs; format: functional
In short: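 MTT assay: cells exposed to increasing compound concentrations for 48 h. Lines were A2780 and its P-gp-overexpressing A2780AD counterpart, and HeLa and HeLa β3 (tubulin β3-overexpressing). IC50 is the mean ± SD of three independent experiments. R/S is the IC50 in the resistant line divided by that in the parental line.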

[17] = system: A2780; assay: Cytotoxicity against human A2780AD cells assessed as inhibition of cell growth measured after 48 hrs by MTT assay; format: functional, cell-based; conditions: A2780, 48 h; in short: as §4
[18] = Cytotoxicity against human MFD-1 cells assessed as inhibition of cell growth measured after 72 hrs by MTT assay; format: functional, cell-based; conditions: MFD-1, 72 h
In short: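 Oesophageal adenocarcinoma lines were exposed to at least 8 increasing concentrations for 72 h. Viability was measured by MTT. IC50 is the mean ± SD of at least three independent experiments.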

[19] = system: SCC-4; assay: Induction of apoptosis in human SCC-4 cells assessed as increase in apoptotic cells at 0.5 uM after 48 hrs by Annexin V-FITC/PI staining based flow cytometry method; format: functional, cell-based
In short: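 SCC4 cells were treated at 0.5 or 2 μM for 48 h, then stained with Annexin V/PI and analysed by flow cytometry. Data are mean ± SEM of three independent experiments, with an unpaired one-tailed t-test versus vehicle.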

[20] = target: T1, Tubulin (Homo sapiens) (UniProt P68371+Q9H4B7+P0DPH7+P68366+Q13509+Q71U36+P04350+Q3ZCM7+P07437+P68363+Q9BQE3+Q6PEY2+Q13885+Q9BVA1+Q9BUF5); assay: Binding affinity to tubulin (unknown origin) using podophyllotoxin by Competition assay; format: protein-complex assay
In short: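 Fluorescence competition: compound and tubulin at equal concentrations (0.1, 0.5 or 1 μM each) titrated with podophyllotoxin up to 10 μM; excitation 350 nm, emission read at 450 nm on plate reader; displacement judged as fluorescence decrease.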

[21] = target: T1, Tubulin (Homo sapiens); assay: Binding affinity to tubulin (unknown origin) assessed as fluorescence peak around 460 nm by UV/vis absorption spectroscopy; format: protein-complex assay

O=C(OC1=C(c2cccc3ncccc23)Oc2cc3ccccc3cc2-n2cccc21)C1CCNCC1
Activity [1]: Active | k el [2]: 0.000127 s⁻¹ | Activity [3]: Active | Activity [4]: Active | EC50 at 24 h [5]: 45000 nM | half-life [6]: 1.52 h | Activity [7]: Non-Toxic | Activity [8]: Active | Activity [9]: Non-Toxic | EC50 [10]: 600 nM | IC50 [11]: 890 nM | solubility at 24 h [12]: 271 µM (≈ 132 µg/mL) | IC50 [13]: 850 nM

CN1CCN(C(=O)OC2=C(c3cccc4ncccc34)Oc3cc4ccccc4cc3-n3cccc32)CC1
Activity [1]: Active | k el [2]: 0.000367 s⁻¹ | IC50 [14]: 331 nM | Activity [4]: Active | EC50 at 24 h [5]: 45000 nM | Activity [15]: Active | half-life [6]: 0.513 h | Ratio IC50 [16]: 0.71 | IC50 [17]: 399 nM | Activity [7]: Non-Toxic | IC50 [18]: 1210 nM | Activity [9]: Non-Toxic | Activity [19]: Active | Activity [20]: Active | EC50 [10]: 450 nM | Activity [21]: Active | IC50 [11]: 1680 nM | solubility at 24 h [12]: 204 µM (≈ 103 µg/mL) | IC50 [13]: 540 nM
